≈ marks a conversion by molar mass, not a printed value. Calls of active or inactive are those of the source.
Columns and labels:
[1] = Ratio of unbound Cmax in mouse brain to EC50 for glycine alpha3 receptor in mouse model of spared nerve injury-induced tactile allodynia at 30 mg/kg, ip
Procedure, shortened: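 After intraperitoneal dosing, brains were collected at multiple time points. Unbound brain concentration is total brain concentration × brain fraction unbound, divided by mouse GlyRα3 potentiation EC₅₀.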

[2] = molecular target: Glycine receptor alpha-3/beta (Homo sapiens) (UniProt O75311+P48167); assay: Positive allosteric modulation of human glycine alpha3beta receptor expressed in HEK293T cells assessed as compound concentration required to induce up to 3-fold leftward shift in glycine-induced increase in chloride ion flux after 4 mins by Schild plot analysis; assay type: cell-based
Procedure, shortened: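 HEK293T cells stably expressing human GlyRα3β, ~12000 cells/well, plated overnight and loaded with membrane potential blue dye. Glycine 1:2 dilution series premixed with compound at varying concentrations in HEPES/NaCl/mannitol buffer, pH 7.4. FLIPR fluorescence read 4 min and processed as AUC over baseline. mEC₃ is the lowest tested concentration giving a ≥3-fold leftward shift of glycine EC₅₀.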

[3] = Intrinsic clearance in mouse liver microsomes up to 40 mins in presence of NADPH; assay type: ADME, microsome; details: read-out: CLH
[4] = molecular target: T1, Glycine receptor subunit alpha-3 (Homo sapiens, UniProt O75311); assay: Positive allosteric modulation of human glycine alpha3 receptor expressed in HEK293T cells assessed as potentiation of glycine-induced increase in chloride ion flux after 4 mins by membrane potential blue dye based FLIPR assay; assay type: cell-based, HEK-293T
T1 sequence (O75311 whole entry): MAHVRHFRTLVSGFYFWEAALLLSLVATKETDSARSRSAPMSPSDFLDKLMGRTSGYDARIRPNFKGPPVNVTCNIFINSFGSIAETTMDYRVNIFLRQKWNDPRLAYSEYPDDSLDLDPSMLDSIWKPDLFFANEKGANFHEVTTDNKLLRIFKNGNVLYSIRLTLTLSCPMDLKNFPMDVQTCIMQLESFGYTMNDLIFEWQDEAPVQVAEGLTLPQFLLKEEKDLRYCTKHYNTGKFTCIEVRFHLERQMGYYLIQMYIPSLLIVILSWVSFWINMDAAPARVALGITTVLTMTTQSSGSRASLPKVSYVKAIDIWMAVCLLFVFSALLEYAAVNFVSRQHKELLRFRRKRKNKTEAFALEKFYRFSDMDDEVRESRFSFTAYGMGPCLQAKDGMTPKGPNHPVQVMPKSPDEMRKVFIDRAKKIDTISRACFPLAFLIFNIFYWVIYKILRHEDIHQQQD

[5] = molecular target: T1, Glycine receptor subunit alpha-3; assay: Binding affinity to human glycine alpha3 receptor expressed in HEK293T cells by SPR assay; design: species or system HEK-293T
[6] = tested on: human MDR1; assay: Efflux ratio of passive apparent permeability in MDCK cells harboring human MDR1; assay type: ADME, cell-based, Canis lupus familiaris; details: dog
Procedure, shortened: (§1)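 Bidirectional transport at 5 μM, in triplicate, across MDCK cells carrying control vector, human MDR1 or human ABCG2 (BCRP). Passive Papp is the mean of both directions in vector-control cells. Efflux ratios come from the MDR1 and BCRP lines.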

[7] = Passive apparent permeability in MDCK cells; assay type: ADME, cell-based, Canis lupus familiaris; details: dog; procedure, shortened: as §1
[8] = tested on: human BCRP; assay: Efflux ratio of passive apparent permeability in MDCK cells harboring human BCRP; assay type: ADME, cell-based, Canis lupus familiaris; details: dog; procedure, shortened: as §1
[9] = tested on: Liver; assay: Drug metabolism in mouse liver microsomes assessed as oxidation of benzodioxolane moiety up to 40 mins in presence of NADPH; assay type: ADME, microsome
[10] = tested on: Plasma; assay: Unbound Cmax in mouse plasma at 50 mg/kg, ip; assay type: ADME, organism-based; details: in vivo
[11] = tested on: Liver; assay: Drug metabolism in mouse liver microsomes assessed as oxidation of quinolinone core up to 40 mins in presence of NADPH; assay type: ADME, microsome
[12] = tested on: Liver; assay: Drug metabolism in mouse liver microsomes assessed as oxidation of pyrrolidine ring up to 40 mins in presence of NADPH; assay type: ADME, microsome
[13] = tested on: Plasma; assay: Unbound Cmax in mouse plasma at 30 mg/kg, ip; assay type: ADME, organism-based; details: in vivo
[14] = tested on: Plasma; assay: Stability in mouse plasma; assay type: ADME, cell-free
[15] = Drug degradation in neutral buffer at 37 degC after 1 hr
Procedure, shortened: (§2)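 Buffer stability was followed as percent decomposition at three conditions: neutral buffer at 37 °C over 1 h, pH 2 acidic buffer at room temperature, and pH 11 basic buffer at room temperature up to 20 h.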

[16] = Drug degradation in pH 11 basic buffer at room temperature measured after 20 hrs; procedure, shortened: as §2
[17] = Chemical stability in pH 2 acidic buffer at room temperature measured immediately; assay type: physicochemical; procedure, shortened: as §2
[18] = tested on: Mus musculus; assay: Antiallodynic activity in mouse model of spared nerve injury-induced tactile allodynia assessed as tactile threshold at 30 mg/kg, po measured 90 mins post dose by Von Frey filament assay; assay type: functional, organism-based
[19] = Ratio of unbound Cmax in mouse brain to EC50 for glycine alpha3 receptor in mouse model of spared nerve injury-induced tactile allodynia at 60 mg/kg, po
[20] = species: Mus musculus; assay: Ex vivo positive allosteric modulation of glycine receptor in C57BL/6 mouse spinal cord assessed as potentiation of glycine-induced post synaptic current amplitude at 0.5 uM at holding potential of -60 mV after 10 mins in presence of sodium channel inhibitor TTX/AMPA/kainate receptor antagonist CNQX/GABAa receptor antagonist bicuculline/NMDA receptor antagonist APV by electrophysiology method relative to glycine alone
Procedure, shortened: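 Adult mouse spinal cord slices; dorsal horn neurons in laminae I–II were identified histologically and confirmed glycinergic by focal glycine (20 μM) with strychnine (10 μM) reversal. Postsynaptic current amplitude was recorded with glycine 20 μM alone, then with glycine plus compound at 0.5 μM, then with strychnine added. The readout is the mean ratio of PSC amplitude (compound + glycine / glycine alone), n = 5.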

[21] = Ratio of unbound Cmax in mouse brain to EC50 for glycine alpha3 receptor in mouse model of spared nerve injury-induced tactile allodynia at 50 mg/kg, po
[22] = Solubility in phosphate buffered saline; assay type: physicochemical
[23] = Solubility in fasted state simulated intestinal fluid; assay type: physicochemical
[24] = Ratio of unbound Cmax in mouse brain to EC50 for glycine alpha3 receptor in mouse model of spared nerve injury-induced tactile allodynia at 30 mg/kg, po
Procedure, shortened: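 Mice dosed orally; unbound brain Cmax is total brain concentration × brain fraction unbound, sampled at multiple time points. It is divided by EC₅₀ for potentiation of mouse GlyRα3.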

Compound | MEC [2] | microsomal CLint [3] | efflux ratio [6] | Papp [7] | efflux ratio [8] | also measured
CN1C(=O)[C@@H]2CN(S(=O)(=O)c3ccc4nc[nH]c4c3)C[C@@H]2c2cnccc21 | 3.1 µM | < 14 µL/min/mg |  |  |  | Ratio [1]: 0.047
CN1C(=O)[C@@H]2CN(S(=O)(=O)c3ccc4ncn(C)c4c3)C[C@@H]2c2cnccc21 | 3.1 µM |  |  |  |  | 
C[C@@H]1[C@H]2C(=O)N(C)c3ccncc3[C@H]2CN1S(=O)(=O)c1ccc2c(c1)OCO2 | > 25 µM |  |  |  |  | EC50 [4]: > 25 µM; Kd [5]: > 20 µM
C[C@@H]1[C@@H]2C(=O)N(C)c3ccncc3[C@@H]2CN1S(=O)(=O)c1ccc2c(c1)OCO2 | 3.1 µM |  |  |  |  | 
CN1C(=O)[C@@H]2CN(S(=O)(=O)c3ccn4ccnc4c3)C[C@@H]2c2cnccc21 | 3.1 µM | 36 µL/min/mg | 30 | 16 ×10⁻⁶ cm/s | 8.3 | 
CN1C(=O)[C@@H]2CN(S(=O)(=O)c3ccc4c(c3)OCO4)C[C@@H]2c2ccccc21 | 0.78 µM |  |  | 46 ×10⁻⁶ cm/s |  | Drug metabolism [9]: Metabolite_Detected; fCmax [10]: 0.07 µM; Drug metabolism [11]: Metabolite_Detected; Drug metabolism [12]: Metabolite_Detected
CN1C(=O)[C@@H]2CN(S(=O)(=O)c3ccc4ccoc4c3)C[C@@H]2c2cnccc21 | 1.56 µM | 115 µL/min/mg |  |  |  | 
O=S(=O)(c1ccc2c(c1)OCO2)N1C[C@@H]2c3ccccc3-n3ccnc3[C@@H]2C1 | 3.1 µM | 901 µL/min/mg | 1.7 | 58 ×10⁻⁶ cm/s | 1.3 | fCmax [13]: 0.13 µM
C[C@@H]1[C@@H]2c3cnccc3N(C)C(=O)[C@@H]2CN1S(=O)(=O)c1ccc2c(c1)OCO2 | > 25 µM |  |  |  |  | 
CN1C(=O)[C@]2(C#N)CN(S(=O)(=O)c3ccc4c(c3)OCO4)C[C@@H]2c2cnccc21 (racemic) | > 25 µM |  |  |  |  | 
CN1C(=O)[C@@H]2CN(S(=O)(=O)c3ccc4c(c3)OCO4)C[C@@H]2c2cc(F)ccc21 (racemic) | 0.78 µM | 761 µL/min/mg |  |  |  | 
C[C@@H]1[C@H]2c3cnccc3N(C)C(=O)[C@H]2CN1S(=O)(=O)c1ccc2c(c1)OCO2 | > 25 µM |  |  |  |  | 
CN1C(=O)[C@@H]2CN(S(=O)(=O)c3ccc4c(c3)OCO4)C[C@@H]2c2cc(C#N)ccc21 (racemic) | 12.5 µM | 374 µL/min/mg |  |  |  | 
CN1C(=O)[C@@H]2CN(S(=O)(=O)c3ccc4ocnc4c3)C[C@@H]2c2cnccc21 | 0.39 µM | 73 µL/min/mg | 3.6 | 25 ×10⁻⁶ cm/s | 1.1 | Stability [14]: Unstable; Drug degradation [15]: 50%; Drug degradation [16]: 30%; Stability [17]: Unstable
CC(C)C[C@H](CN)CC(=O)O |  |  |  |  |  | Activity [18]: Active
CN1C(=O)[C@H]2CN(S(=O)(=O)c3ccc4c(c3)OCO4)C[C@H]2c2ccccc21 | 6.3 µM | 2440 µL/min/mg |  |  |  | 
CN1C(=O)[C@]2(F)CN(S(=O)(=O)c3ccc4c(c3)OCO4)C[C@@H]2c2cnccc21 (racemic) | > 25 µM |  |  |  |  | 

Compound | MEC [2] | microsomal CLint [3] | efflux ratio [6] | Papp [7] | efflux ratio [8] | also measured
CN1C(=O)[C@@H]2CN(S(=O)(=O)c3ccc4c(c3)OCO4)C[C@@H]2c2cc(O)ccc21 | 0.39 µM | 499 µL/min/mg | 3.2 | 18 ×10⁻⁶ cm/s | 3.1 | 
CN1C(=O)[C@@H]2CN(S(=O)(=O)c3ccc4c(c3)OCO4)C[C@]2(C)c2cnccc21 (racemic) | > 25 µM |  |  |  |  | 
CN1C(=O)[C@@H]2CN(S(=O)(=O)c3ccc(F)c(Cl)c3)C[C@@H]2c2cnccc21 | 3.1 µM | 432 µL/min/mg | 1.2 | 49 ×10⁻⁶ cm/s | 1.1 | 
CN1C(=O)[C@@H]2CN(S(=O)(=O)c3ccc4c(c3)OCO4)C[C@@H]2c2cccnc21 (racemic) | 3.1 µM | 760 µL/min/mg |  |  |  | 
C[C@H]1[C@@H]2C(=O)N(C)c3ccncc3[C@@H]2CN1S(=O)(=O)c1ccc2c(c1)OCO2 | > 25 µM |  |  |  |  | 
CN1C(=O)[C@@H]2CN(S(=O)(=O)c3ccc4scnc4c3)C[C@@H]2c2cnccc21 | 1.56 µM | 79 µL/min/mg | 3.3 | 48 ×10⁻⁶ cm/s | 1.4 | Ratio [19]: 0.15
CN1C(=O)[C@@H]2CN(S(=O)(=O)c3ccc4c(c3)OCO4)C[C@@H]2c2ccncc21 (racemic) | 6.3 µM | 225 µL/min/mg |  |  |  | 
CN1C(=O)[C@H]2CN(S(=O)(=O)c3ccc4c(c3)OCO4)C[C@H]2c2cnccc21 | > 25 µM | 213 µL/min/mg | 1 | 14 ×10⁻⁶ cm/s | 0.9 | Activity [20]: inactive
CN1C(=O)[C@@H]2CN(S(=O)(=O)c3ccc4c(c3)OCC4)C[C@@H]2c2cnccc21 | 1.56 µM | 177 µL/min/mg | 2.9 | 28 ×10⁻⁶ cm/s | 0.7 | Ratio [19]: 0.38
CN1C(=O)[C@@H]2CN(S(=O)(=O)c3ccc4c(c3)CCO4)C[C@@H]2c2cnccc21 | 3.1 µM | 225 µL/min/mg | 4.3 | 50 ×10⁻⁶ cm/s | 1.2 | Ratio [21]: 0.19
O=S(=O)(c1ccc2c(c1)OCO2)N1C[C@@H]2c3nccn3-c3ccccc3[C@@H]2C1 | 6.3 µM | 1670 µL/min/mg |  |  |  | 
CN1C(=O)[C@]2(C)CN(S(=O)(=O)c3ccc4c(c3)OCO4)C[C@@H]2c2ccccc21 (single isomer, unassigned) | > 25 µM |  |  |  |  | 
C[C@H]1[C@@H]2c3cnccc3N(C)C(=O)[C@@H]2CN1S(=O)(=O)c1ccc2c(c1)OCO2 | > 25 µM |  |  |  |  | 
CN1C(=O)[C@@H]2CN(S(=O)(=O)c3ccc4c(c3)OCO4)C[C@@H]2c2cnccc21 | 0.2 µM | 151 µL/min/mg | 0.8 | 52 ×10⁻⁶ cm/s | 0.9 | solubility [22]: 235 µM (≈ 91 µg/mL); solubility [23]: 296 µM (≈ 115 µg/mL); fold change (FC) [20]: 4.9; Ratio [24]: 0.62
C[C@H]1[C@H]2c3cnccc3N(C)C(=O)[C@H]2CN1S(=O)(=O)c1ccc2c(c1)OCO2 | > 25 µM |  |  |  |  | 
CN1C(=O)[C@@H]2CN(S(=O)(=O)c3ccc4c(c3)OCO4)C[C@@H]2c2ncccc21 | 0.78 µM | 136 µL/min/mg | 1.5 | 45 ×10⁻⁶ cm/s | 1 | solubility [22]: 7 µM (≈ 2.71 µg/mL); solubility [23]: 28 µM (≈ 10.8 µg/mL); Ratio [24]: 0.006

Reference: ChEMBL document CHEMBL3992512, “The Discovery and Hit-to-Lead Optimization of Tricyclic Sulfonamides as Potent and Efficacious Potentiators of Glycine Receptors” (J Med Chem, 2017)
